OX1R antag-1: human HCRTR1 antagonism; O43613; CHO/OX1R cells, Fluo-8 calcium fluorescence, orexin A; inhibition, % at 5 µM; 330,000 compounds, 0.43% hits;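 active means inhibition above its plate's threshold, mean inhibition of all tested compounds on the plate plus 3 SD, cut at about 37% in these data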;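 further: 0% = orexin A challenge wells and 100% = SB-334867-A antagonist wells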
Target sequence (O43613 whole entry, looked up): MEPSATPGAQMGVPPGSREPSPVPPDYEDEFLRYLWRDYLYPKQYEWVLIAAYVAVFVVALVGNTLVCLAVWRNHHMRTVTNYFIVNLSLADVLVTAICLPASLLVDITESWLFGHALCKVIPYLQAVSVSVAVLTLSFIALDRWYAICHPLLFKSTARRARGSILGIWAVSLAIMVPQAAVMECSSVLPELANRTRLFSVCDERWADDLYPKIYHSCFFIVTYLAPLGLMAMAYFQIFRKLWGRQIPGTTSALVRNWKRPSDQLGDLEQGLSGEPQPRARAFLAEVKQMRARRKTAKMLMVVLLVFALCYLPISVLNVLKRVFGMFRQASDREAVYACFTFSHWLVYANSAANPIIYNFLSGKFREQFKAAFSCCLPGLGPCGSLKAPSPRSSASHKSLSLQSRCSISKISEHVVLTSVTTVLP
OX1R antag-2: OX1R (human) antagonism; OX1R-expressing cells, FRET antagonist read-out; inhibition, % at 6.6 µM; 330,000 compounds, 1.8% hits; in the data active means inhibition mostly above about 38%, no sharp cut-off; inactive means mostly below about 40%;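 further: 0% = agonist challenge alone and 100% = reference antagonist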
TAAR1 antag: human TAAR1 antagonism; Q96RJ0; CHO RD-HGA16 TAAR1, Fluo-8 calcium fluorescence, antagonist; inhibition, % at 3 µM; 360,000 compounds, 1.5% hits; AID 624466;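 active means inhibition above a per-plate cutoff, the mean inhibition of test compounds on that plate plus 3 SD, cut at about 49% in these data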;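 further: 0% = DMSO plus EC80 beta-PEA response and 100% = DMSO alone without agonist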
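Test system: RD-HGA16 CHO cells with stable hTAAR1 and Gα16 / Probe or stimulus: EC80 β-phenethylamine stimulus / Times: seeding 17-24 h prior, 75-min 37 °C, 30-min RT dye loading / Detection: Fluo-8 calcium-sensitive fluorescence / Read-out basis: % inhibition scaled between DMSO and EC80 PEA controls / Repeats: singlicate, one well per test compound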
TAAR1 ag: human TAAR1 agonism; CHO RD-HGA16 TAAR1, Fluo-8 calcium fluorescence; vehicle wells 0%, saturating PEA agonist 100%; activation, % at 3 µM; 360,000 compounds, 0.99% hits;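 active means activation above the mean activation of all test compounds in the run plus 3 SD, cut at about 38% in these data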
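Test system: RD-HGA16 (CHO) cells co-expressing Gα16 and hTAAR1 / Benchmarks: DMSO vehicle as 0%, PEA at EC100 as 100% / Repeats: no replicates (n 1) / Measure: % activation from peak over basal fluorescence ratio, DMSO-to-PEA scaled / Timing: 17-24 h plating, Fluo-8 75 min 37 °C, 30 min RT / Technique: kinetic Fluo-8 calcium fluorescence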
CHO parental Ca: signal in parental CHO cells, OX1R antagonist counter-screen; parental CHO-K1, ATP-induced calcium, Fluo-8 fluorescence; inhibition, % at 5.6 µM; 330,000 compounds, 0.63% hits; AID 463079;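 active means inhibition above that plate's mean sample inhibition plus 3 SD, cut at about 26% in these data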;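 further: 0% = ATP-challenged DMSO wells and 100% = DMSO wells without ATP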
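test system = CHO parental line | reagent = ATP stimulus | measured by = intracellular calcium via Fluo-8 no-wash fluorescent dye | control set = ATP and no-ATP DMSO wells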
The depositor's hits bear a star; / = no result shown. In the library only some 4% were active in any assay of this set; here they are far more common.

SMILES	OX1R antag-1	OX1R antag-2	TAAR1 antag	TAAR1 ag	CHO parental Ca
O=C(NNC(=O)c1cccc([N+](=O)[O-])c1)c1ccncc1	-5	46*	-2	4	-6
CN(C)CC(C)(C)CNS(=O)(=O)c1ccc(Cl)s1	1	-1	15	4	-7
CCCN(CCC)C(=O)C1CCN(c2ccc(S(=O)(=O)N3CCOCC3)cc2[N+](=O)[O-])CC1	-28	25	-6	0	-17
O=C(Cc1ccc(S(=O)(=O)N2CCOCC2)s1)Oc1ccc(F)cc1	-11	3	-4	2	2
Cc1csc(=NC(=O)c2ccccc2)n1C	-13	9	-7	22	-6
CCOC(=O)CNC(=O)N(C)[C@H]1C[C@H]2c3[nH]c4c(-c5ccccc5)cccc4c3CCN2C(=O)[C@H]1[C@H](C)O	/	/	43	6	/
Cc1cccc(Cl)c1NC(=O)NCCCN1CCOCC1	/	/	-3	0	/
COc1ccc(NC(=O)c2ccc(CN3CCN(c4ccccc4)CC3)cc2)cc1	-18	7	22	40*	-2
CC(=O)c1ccc(N2CCN(c3ccccc3O)CC2)c([N+](=O)[O-])c1	63*	79*	51*	16	44*
CC(C)C(=O)NC(=S)Nc1ccc(S(=O)(=O)Nc2ccccc2)cc1	6	3	17	23	-4
CC1=CC(C)(C)N(C(=O)CCl)c2cc(C)ccc21	-24	12	-13	0	-14
O=C1CCCCC1C(Nc1ccc(Br)cc1)c1ccccc1 (stereo not drawn)	-15	26	41	25	-37
Cc1cc(C)cc(SCc2noc(C(=O)NCCN(C)C)c2C(=O)NCCN(C)C)c1	-11	10	7	11	-7
NC(Cc1ccc(Cl)cc1)c1csc(Nc2cc(Oc3ccccc3)ncn2)n1 (stereo not drawn)	/	/	28	34	/
CC1CCCC(C)N1C(=O)c1ccccc1 (stereo not drawn)	/	/	-9	1	/
S=C(NCCc1ccccc1)N1CCOCC1	3	6	-2	2	-11
CCOC(=O)C(Cc1ccc(NC(=O)/C(=C/c2ccc(OC(C)=O)cc2)NC(C)=O)cc1)N1C(=O)c2ccccc2C1=O (stereo not drawn)	-12	11	49*	11	1
COc1cc2sc3cc(NCCCN4CCOCC4)ccc3c(=O)c2cc1OC	-2	63*	12	1	-15
CCCn1cc(S(=O)(=O)c2ccc(F)cc2)c(=O)c2cc(OCC)ccc21	-22	22	0	0	-14
Cc1cccc(N(CC(O)CON=C2c3ccccc3-c3ccccc32)S(C)(=O)=O)c1 (stereo not drawn)	12	63*	27	14	-9
CCN(CC)c1ccc(/C=C(/C#N)c2nc3ccc(C)cc3[nH]2)c(OC(C)C)c1	116*	19	73*	41*	68*
CCCCCc1cc(O)c2c(C)cc(=O)oc2c1	2	43*	-14	23	23
COc1ccc(CNc2ccc3cn[nH]c3c2)c(OC)c1OC	7	37*	20	12	-7
COC(=O)[C@]12C[C@H](CC(=O)NCc3ccc(C)o3)C(=O)N(CCC3=CCCCC3)C1=C[C@H](COCc1ccccc1)O[C@@H]2C	/	/	-23	0	/
Cc1ccc(NC(=O)c2c(C(F)(F)F)nn(C)c2SCc2cccc(C(F)(F)F)c2)cc1C	8	25	5	4	67*
SMILES	OX1R antag-1	OX1R antag-2	TAAR1 antag	TAAR1 ag	CHO parental Ca
COc1cccc(CNC(=O)[C@H]2CCCN2C(=O)[C@H]2CCCN2C(=O)c2ccc(F)c(F)c2)c1	/	/	-10	2	/
COC(=O)C1=C(C)N(C)C(=NCC2CC2)NC1CCc1ccccc1 (stereo not drawn)	/	/	-14	2	/
CC1(C)C[C@H](O)[C@]2(CO)CC[C@]3(C)C(=CCC4[C@@]5(C)CC[C@H](O)C(C)(C)C5CC[C@]43C)[C@@H]2C1 (stereo partly drawn)	-6	15	18	19	-12
COc1cccc([C@@H]2CC=C(C(=O)O)[C@H](c3cccc(Cl)c3)N2S(=O)(=O)c2ccc(C)cc2)c1	9	69*	13	2	-17
COc1cccc(CN(C)C(=O)c2cc(-c3ccc(OC)c(OC)c3)nc3ccccc23)c1	/	/	51*	3	/
CN1CCN(C(=O)Nc2cccc3ccccc23)CC1	-3	10	3	1	2
COc1ccccc1OCC(=O)Nc1nc(-c2ccc(S(=O)(=O)N3CCOCC3)cc2)cs1	3	26	36	18	7
COc1ccc(-c2nc(CS(=O)CC(=O)NC3CCCCC3C)c(C)o2)cc1 (stereo not drawn)	-25	-1	-9	2	-20
CCOc1ccc(NS(=O)(=O)c2ccc(C(=O)NCCN3CCOCC3)cc2)cc1	-8	3	-8	3	-10
Cc1c(C(=O)OCc2nc3ccsc3c(=O)[nH]2)oc2ccccc12	1	49*	-5	0	-21
NC(COCc1ccccc1)c1csc(Nc2cc(Oc3ccccc3)ncn2)n1 (stereo not drawn)	/	/	29	24	/
Cc1ccc(S(=O)(=O)NCCC(=O)N2CC(C)OC(C)C2)cc1C (stereo not drawn)	-14	8	-13	2	2
Fc1ccc(-c2cc3nc(-c4ccccc4)cc(N4CCOCC4)n3n2)cc1	-27	7	0	17	-13
Cc1ccc(NC(=O)Nc2ccc(F)cc2)cc1Cl	36	61	27	18	41*
CCn1c(CNC(=O)c2cc(OC)c(OC)c(OC)c2)cc2ccccc21	5	69*	3	3	3
N#Cc1c2ccc([N+](=O)[O-])cc2[n+]([O-])n1-c1ccccc1	2	45*	2	2	8
O=C1N=c2ccccc2=C1c1sc(=S)n(NC(=O)c2cccc(O)c2)c1O	/	/	51*	18	/
CC(C)(C)OC(=O)NCCCCCNC(=O)c1nc[nH]c1C(=O)NCCCCCNC(=O)OC(C)(C)C	-5	11	69*	21	-9
COc1ccc(C(=O)Nc2c(O)ccc3ccccc23)cc1OC	-22	21	15	2	-34
COc1ccc(N(C)S(=O)(=O)c2cccc(C(=O)OCC(=O)N3CC(C)CC(C)C3)c2)cc1 (stereo not drawn)	-22	14	54*	9	-6
Cc1noc(C)c1S(=O)(=O)N1CCCc2nc(-c3ccc(Br)cc3)ccc21	/	/	-26	1	/
Cc1cc(F)ccc1-c1cc(C(=O)NCc2ccc(C(F)(F)F)cc2)[nH]n1	/	/	71*	56*	/
CCCCn1c(=NC(=O)c2ccco2)c(C(=O)OCC)cc2c(=O)n3ccccc3nc21	-13	76*	24	9	-20
Cc1ccc(C)c2c(N)c3c(nc12)CCCCC3 (tested in a mixture with another compound)	-7	12	5	5	-7
COC(=O)c1sc(NC(=O)c2ccc(Cn3cc(Cl)cn3)o2)c(C#N)c1C	-9	72*	5	19	-21
Cn1ncc2c(Nc3ccc([N+](=O)[O-])cc3)nc(Cl)nc21	/	/	-2	41*	/

Bioassay records from PubChem BioAssay.
